From ChEMBL document CHEMBL1155198, “Non-nucleoside inhibitors of HCV polymerase NS5B. Part 4: structure-based design, synthesis, and biological evaluation of benzo[d]isothiazole-1,1-dioxides” (Bioorg Med Chem Lett, 2009)

Legend:
Genome polyprotein = Genome polyprotein (Hepatitis C virus genotype 1b (isolate Con1) (HCV), UniProt Q9WMX2); assay: Inhibition of […] con1 NS5B polymerase assessed as [3H]UTP incorporation into acid insoluble RNA product
Hepatitis C virus [1] = assay: Antiviral activity against HCV1b infected in human 2209-23 cells assessed as inhibition of virus RNA replication by Renilla luciferase reporter gene assay in presence of 5% fetal bovine serum; format: functional, organism-based, Hepacivirus hominis; conditions: genotype 1b
Procedure, shortened: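 Cell-based HCV subgenomic replicon (genotype 1b) assay run in medium containing 5% fetal bovine serum.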

Hepatitis C virus [2] = assay: Antiviral activity against HCV1b infected in human 2209-23 cells assessed as inhibition of virus RNA replication by Renilla luciferase reporter gene assay in presence of 40% human serum; format: functional, organism-based, Hepacivirus hominis; conditions: genotype 1b
Procedure, shortened: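 Serum-shift version of the HCV subgenomic replicon (GT-1b) cell assay, with 40% human serum added to assess the effect of protein binding.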

Hepatitis C virus [3] = assay: Selectivity ratio, EC50 for HCV1b in presence of 40% human serum to EC50 for HCV1b in presence of 5% fetal bovine serum; format: functional, Hepacivirus hominis, genotype 1b
Hepatitis C virus [4] = assay: Ratio of EC50 for HCV GT-1a replicon over EC50 for HCV GT-1b replicon
Hepatitis C virus [5] = assay: Antiviral activity against HCV1b infected in human 2209-23 cells assessed as inhibition of virus RNA replication by Renilla luciferase reporter gene assay; format: functional, organism-based, Hepacivirus hominis; conditions: genotype 1b
[6] = Metabolic stability in rat liver microsomes; format: ADME, Microsome; conditions: read-out: Stability
[7] = Metabolic stability in cynomolgus monkey liver microsomes; format: ADME, Macaca fascicularis, Microsome; conditions: read-out: Stability
[8] = AUC in rat at 2 mg/kg, iv and 5 mg/kg, po; format: ADME, organism-based; conditions: plasma
Procedure, shortened: (§1)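 Single-dose PK in rats or cynomolgus monkeys; intravenous dose 2 mg/Kg, oral dose 5 mg/Kg; parameters reported as means.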

[9] = AUC in cynomolgus monkey at 2 mg/kg, iv and 5 mg/kg, po; format: ADME, organism-based, Macaca fascicularis; conditions: plasma; procedure, shortened: as §1
[10] = Half life in rat at 2 mg/kg, iv and 5 mg/kg, po; format: ADME, organism-based; conditions: in vivo; procedure, shortened: as §1
[11] = Half life in cynomolgus monkey at 2 mg/kg, iv and 5 mg/kg, po; format: ADME, organism-based, Macaca fascicularis; conditions: in vivo; procedure, shortened: as §1
[12] = Clearance in rat at 2 mg/kg, iv and 5 mg/kg, po; format: ADME, organism-based; conditions: in vivo; procedure, shortened: as §1
[13] = Clearance in cynomolgus monkey at 2 mg/kg, iv and 5 mg/kg, po; format: ADME, organism-based, Macaca fascicularis; conditions: in vivo; procedure, shortened: as §1
[14] = Oral bioavailability in rat at 5 mg/kg; format: ADME, organism-based; conditions: in vivo; procedure, shortened: as §1
[15] = Oral bioavailability in cynomolgus monkey at 5 mg/kg; format: ADME, organism-based, Macaca fascicularis; conditions: in vivo; procedure, shortened: as §1
Caco-2 = assay: Efflux ratio of permeability from basolateral to apical over apical to basolateral side in human Caco-2 cells after 21 days; conditions: caco-2, 504 h

Sequence of Genome polyprotein (Q9WMX2 2420-3010 limits assumed): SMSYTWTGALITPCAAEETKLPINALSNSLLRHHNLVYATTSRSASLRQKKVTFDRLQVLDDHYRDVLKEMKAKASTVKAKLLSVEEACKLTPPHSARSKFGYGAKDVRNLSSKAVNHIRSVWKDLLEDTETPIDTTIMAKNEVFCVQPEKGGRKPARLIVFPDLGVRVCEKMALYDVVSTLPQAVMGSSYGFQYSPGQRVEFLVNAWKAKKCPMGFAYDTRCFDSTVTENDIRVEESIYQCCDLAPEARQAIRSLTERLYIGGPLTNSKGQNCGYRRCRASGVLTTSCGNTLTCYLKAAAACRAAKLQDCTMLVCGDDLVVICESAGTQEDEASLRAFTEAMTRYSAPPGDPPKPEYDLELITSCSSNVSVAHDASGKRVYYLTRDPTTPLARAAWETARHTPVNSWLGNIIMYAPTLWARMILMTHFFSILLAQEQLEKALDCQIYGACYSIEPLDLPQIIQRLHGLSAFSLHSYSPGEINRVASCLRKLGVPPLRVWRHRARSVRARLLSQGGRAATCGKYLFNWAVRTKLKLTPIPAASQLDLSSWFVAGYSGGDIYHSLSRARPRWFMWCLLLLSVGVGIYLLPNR

Compound	IC50 (Genome polyprotein) [nM]	EC50 (Hepatitis C virus [1]) [nM]	EC50 (Hepatitis C virus [2]) [nM]	Ratio IC50 (Hepatitis C virus [3])	Ratio EC50 (Hepatitis C virus [4])	further results
CN(Cc1cccc2c1S(=O)(=O)N=C2C1=C(O)[C@H](C(C)(C)C)N(Cc2ccc(F)c(Cl)c2)C1=O)S(C)(=O)=O	10	108	3040	28.1	–	–
CC(C)(C)[C@H]1C(O)=C(C2=NS(=O)(=O)c3c(CNS(C)(=O)=O)cccc32)C(=O)N1Cc1ccc(F)cc1	–	100	3730	37.3	2	–
CN(Cc1cccc2c1S(=O)(=O)N=C2C1=C(O)[C@H](C(C)(C)C)N(Cc2ccc(F)cc2)C1=O)S(N)(=O)=O	1	272	1270	5.9	–	–
CC(C)(C)[C@H]1C(O)=C(C2=NS(=O)(=O)c3c(NS(C)(=O)=O)cccc32)C(=O)N1Cc1ccc(F)cc1	5	–	–	–	–	EC50 (Hepatitis C virus [5]): 4920 nM
Cc1cc(CN2C(=O)C(C3=NS(=O)(=O)c4c(CNS(C)(=O)=O)cccc43)=C(O)[C@@H]2C(C)(C)C)ccc1F	4	82	2570	31.3	2	microsomal CLint [6]: 431 µL/min/mg; microsomal CLint [7]: 23 µL/min/mg; AUC [8]: 2750 ng·h/mL; AUC [9]: 1230 ng·h/mL; half-life [10]: 4.18 h; half-life [11]: 1.75 h; clearance [12]: 8.4 mL/min/kg; clearance [13]: 10 mL/min/kg; bioavailability [14]: 17%; bioavailability [15]: 11%; Ratio (Caco-2): 31
CC(C)(C)[C@H]1C(O)=C(C2=NS(=O)(=O)c3c(CNS(N)(=O)=O)cccc32)C(=O)N1Cc1ccc(F)cc1	3	105	1300	12.4	–	–
CC(C)(C)[C@H]1C(O)=C(C2=NS(=O)(=O)c3c(CN4CCCCS4(=O)=O)cccc32)C(=O)N1Cc1ccc(F)cc1	12	202	4660	23.1	–	–
Cc1cc(CN2C(=O)C(C3=NS(=O)(=O)c4c(CN(C)S(C)(=O)=O)cccc43)=C(O)[C@@H]2C(C)(C)C)ccc1F	5	129	1070	8.27	2	microsomal CLint [6]: 939 µL/min/mg; AUC [8]: 582 ng·h/mL; half-life [10]: 3.37 h; clearance [12]: 34.4 mL/min/kg; bioavailability [14]: 24%; Ratio (Caco-2): 4.3
Cc1cc(CN2C(=O)C(C3=NS(=O)(=O)c4c(CNS(N)(=O)=O)cccc43)=C(O)[C@@H]2C(C)(C)C)ccc1F	3	76	1170	15.3	2	microsomal CLint [6]: 239 µL/min/mg; AUC [8]: 102 ng·h/mL; half-life [10]: 4.7 h; clearance [12]: 48 mL/min/kg; bioavailability [14]: 8.2%; Ratio (Caco-2): 6.7
CC(C)(C)[C@H]1C(O)=C(C2=NS(=O)(=O)c3cc(CNS(C)(=O)=O)ccc32)C(=O)N1Cc1ccc(F)cc1	43	–	–	–	–	EC50 (Hepatitis C virus [5]): 3840 nM
CC(C)(C)[C@H]1C(O)=C(C2=NS(=O)(=O)c3c(OCS(C)(=O)=O)cccc32)C(=O)N1Cc1ccc(F)cc1	9	235	4660	19.8	–	–
CC(C)(C)[C@H]1C(O)=C(C2=NS(=O)(=O)c3c(OCS(N)(=O)=O)cccc32)C(=O)N1Cc1ccc(F)cc1	6	228	2900	12.7	–	–
CC(C)(C)[C@H]1C(O)=C(C2=NS(=O)(=O)c3c(CCS(C)(=O)=O)cccc32)C(=O)N1Cc1ccc(F)cc1	4	282	4800	17	–	–
